Published values pooled from the literature.
Protocols differ between the studies behind these lines.
Target: Mitogen-activated protein kinase kinase kinase 11 (MAP3K11, Homo sapiens, UniProt Q16584)
Effect on: enzyme activity
Mode: inhibitor

Brc1cnc(Nc2cccc(CN3CCOCC3)c2)nc1NCCc1c[nH]cn1 — remaining activity (radiometric; 1 µM): 2%
Cc1ccc(C(=O)Nc2ccc(CN3CCN(C)CC3)c(C(F)(F)F)c2)cc1C#Cc1cnc2cccnn12 — remaining activity (23.5 nM): 98%
COc1cc(Nc2cnc(C#N)c(O[C@H](C)CN(C)C)n2)ncc1-c1cnn(C)c1 — remaining activity (radiometric; 10 µM): 69%
O=C(Nc1cnn(-c2csc(C(=O)NC3COC3)c2)c1)Nc1ccccc1Cl — remaining activity (5 µM): 93.5%
O=C(Nc1cccc(Nc2ncc(Br)c(NCCc3cnc[nH]3)n2)c1)N1CCCC1 — remaining activity (radiometric; 1 µM): 2%
CC(C)(C)c1nc2c(s1)c1nc(N)ncc1c1ccc(NS(=O)(=O)c3c(F)cccc3F)c(F)c12 — remaining activity (radiometric; 1 µM): 22%
Cc1nn(CC(F)(F)F)cc1Nc1ncc(C2CC2)c(NCCc2c[nH]cn2)n1 — remaining activity (radiometric; 1 µM): 91%
Oc1cccc(-c2nc(N3CCOCC3)c3oc4ncccc4c3n2)c1 — remaining activity (10 µM): 57%
CC(C)(O)[C@H]1CC[C@H](Nc2ccc3ncc(-c4cccc(C(F)(F)F)c4)n3n2)CC1 — remaining activity (1 µM): 68.9%
FC(F)c1nc2ccccc2n1-c1nc(N2CCOCC2)nc(N2CCOCC2)n1 — remaining activity (10 µM): 97%
Cc1sc(C(=O)NC2COC2)cc1-n1cc(NC(=O)Nc2c(F)cccc2Cl)cn1 — remaining activity (10 µM): 90.7%
